ChEMBL document CHEMBL4689842, “EUbOPEN Chemogenomics Library wave 1” (2021)

Tested on: HEK-293T
Test: Multiplex assay against HEK293T
Assay type: toxicity, cell-based
Conditions: human
Method in brief: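 Live cells were stained at seeding with Hoechst33342, BioTracker Green Microtubule Cytoskeleton Dye, MitoTracker Red and Annexin V Alexa Fluor 680. Following compound addition, they were imaged on a CQ1 microscope at 37°C and 5% CO2 and gated by CellPathfinder machine learning into Hoechst high-intensity objects or normal cells, with normal cells split into healthy, pyknosed or fragmented nuclei and pyknosed cells into mitotic or apoptotic. Tubulin, mitochondrial-mass and membrane-permeability phenotypes are per cents of healthy-nucleus cells.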

[1] = 12 h, 1 µM, compound concentration 1 uM, replicate 1
[2] = 12 h, 1 µM, compound concentration 1 uM, replicate 2
[3] = 12 h, 10 µM, compound concentration 10 uM, replicate 1
[4] = 12 h, 10 µM, compound concentration 10 uM, replicate 2
[5] = 24 h, 1 µM, compound concentration 1 uM, replicate 1
[6] = 24 h, 1 µM, compound concentration 1 uM, replicate 2
[7] = 24 h, 10 µM, compound concentration 10 uM, replicate 1
[8] = 24 h, 10 µM, compound concentration 10 uM, replicate 2
[9] = 48 h, 1 µM, compound concentration 1 uM, replicate 1
[10] = 48 h, 1 µM, compound concentration 1 uM, replicate 2
[11] = 48 h, 10 µM, compound concentration 10 uM, replicate 1
[12] = 48 h, 10 µM, compound concentration 10 uM, replicate 2

Which results are given for `Cc1ccccc1C(c1ccccc1C)N1C2CCC1CC(O)(c1ccccc1)C2` (stereo not drawn)?
Population Apoptotic (%) [1]: 48%; Population Healthy Nuclei (%) [1]: 40%; Population Mitotic Cells (%) [1]: 51%; Population Normal (%) [1]: 82%; Population Pyknosed Nuclei (%) [1]: 48%; Total Cell Count [1]: 233; Population Apoptotic (%) [2]: 13%; Population Healthy Nuclei (%) [2]: 39%; Population Mitotic Cells (%) [2]: 86%; Population Normal (%) [2]: 94%; Population Pyknosed Nuclei (%) [2]: 55%; Total Cell Count [2]: 261; Population Apoptotic (%) [3]: 53%; Population Healthy Nuclei (%) [3]: 36%; Population Mitotic Cells (%) [3]: 46%; Population Normal (%) [3]: 88%; Population Pyknosed Nuclei (%) [3]: 54%; Total Cell Count [3]: 350; Population Healthy Nuclei (%) [4]: 26%; Population Mitotic Cells (%) [4]: 78%; Population Normal (%) [4]: 96%; Population Pyknosed Nuclei (%) [4]: 69%; Total Cell Count [4]: 210; Population Apoptotic (%) [5]: 43%; Population Healthy Nuclei (%) [5]: 45%; Population Mitotic Cells (%) [5]: 56%; Population Normal (%) [5]: 82%; Population Pyknosed Nuclei (%) [5]: 40%; Total Cell Count [5]: 254; Population Apoptotic (%) [6]: 13%; Population Healthy Nuclei (%) [6]: 61%; Population Mitotic Cells (%) [6]: 86%; Population Normal (%) [6]: 98%; Population Pyknosed Nuclei (%) [6]: 32%; Total Cell Count [6]: 355; Population Apoptotic (%) [7]: 49%; Population Healthy Nuclei (%) [7]: 42%; Population Mitotic Cells (%) [7]: 50%; Population Normal (%) [7]: 91%; Population Pyknosed Nuclei (%) [7]: 48%; Total Cell Count [7]: 339; Population Healthy Nuclei (%) [8]: 43%; Population Mitotic Cells (%) [8]: 68%; Population Normal (%) [8]: 95%; Population Pyknosed Nuclei (%) [8]: 53%; Total Cell Count [8]: 229; Population Healthy Nuclei (%) [9]: 49%; Population Mitotic Cells (%) [9]: 68%; Population Normal (%) [9]: 87%; Population Pyknosed Nuclei (%) [9]: 28%; Total Cell Count [9]: 301; Population Healthy Nuclei (%) [10]: 85%; Population Mitotic Cells (%) [10]: 87%; Population Normal (%) [10]: 98%; Population Pyknosed Nuclei (%) [10]: 10%; Total Cell Count [10]: 568; Population Apoptotic (%) [11]: 50%; Population Healthy Nuclei (%) [11]: 45%; Population Mitotic Cells (%) [11]: 49%; Population Normal (%) [11]: 91%; Population Pyknosed Nuclei (%) [11]: 42%; Total Cell Count [11]: 372; Population Apoptotic (%) [12]: 23%; Population Healthy Nuclei (%) [12]: 72%; Population Mitotic Cells (%) [12]: 76%; Population Normal (%) [12]: 97%; Population Pyknosed Nuclei (%) [12]: 24%; Total Cell Count [12]: 302
